The target in assay [1] is Hepatitis C virus serine protease, NS3/NS4A (Hepatitis C virus, UniProt A3EZI9+D2K2A8). In words: (§1) Inhibitory activity against Hepatitis C NS3/NS4A protease. Type of assay: protein-complex assay, Hepacivirus hominis. Put shortly:
(§2)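 Enzyme was the HCV NS3 protease domain with an NS4A cofactor peptide. IC50 values are means of two independent experiments, or of three to four for some series.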

For a further assay, the target named is T1, Neutrophil elastase (Homo sapiens, UniProt P08246).
T1 sequence (P08246 whole entry): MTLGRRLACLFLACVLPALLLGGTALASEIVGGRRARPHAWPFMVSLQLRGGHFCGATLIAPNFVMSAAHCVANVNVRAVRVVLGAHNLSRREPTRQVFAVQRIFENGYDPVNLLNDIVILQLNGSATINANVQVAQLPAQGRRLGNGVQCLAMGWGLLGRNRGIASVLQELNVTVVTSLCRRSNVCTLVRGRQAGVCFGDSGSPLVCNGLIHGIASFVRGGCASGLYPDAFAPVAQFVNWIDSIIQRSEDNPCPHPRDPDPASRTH
In words: Binding affinity for enzyme human leukocyte HLE.

Assay [2] has as its target T2, NS3 (Hepatitis C virus, UniProt A3EZJ3, K136M). In words: Binding affinity for enzyme K136M. The arrangement: species or system Hepacivirus hominis.
The target in assay [3] is T3, NS3 (Hepatitis C virus, UniProt A3EZJ3, K136R). The experiment in a line: Binding affinity for enzyme K136R. Details: species or system Hepacivirus hominis.
Assay [4] deals with T4, NS3 (Hepatitis C virus, UniProt A3EZJ3). The experiment in a line: Binding affinity for enzyme NS3 protease wild-type. The arrangement: species or system Hepacivirus hominis. A digest of the protocol:
(§3)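 Protease domain of HCV NS3 with NS4A cofactor peptide. Ki found from steady-state kinetics as reversible competitive inhibition. A second Ki was calculated from pre-steady-state displacement of an active-site fluorescent probe, using k_off/k_on.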

Assay [5] concerns the target T2, NS3. The experiment in a line: Binding affinity NS3 protease K136M. Details: species or system Hepacivirus hominis.
Assay [6] concerns the target T3, NS3. In words: Binding affinity for NS3 protease K136R. Details: species or system Hepacivirus hominis.
Assay [7] deals with T4, NS3. The experiment in a line: Binding affinity for wild type NS3 protease. The arrangement: species or system Hepacivirus hominis. A digest of the protocol:
as §3

The target in assay [8] is Hepatitis C virus serine protease, NS3/NS4A (Hepatitis C virus, UniProt D2K2A8+A3EZI9). The assay is described as §1. The assay is classed as protein-complex assay, Hepacivirus hominis. Put shortly:
as §2

Each structure is given as a SMILES string. Starred links: 1 amine or outer side, 2 acyl side, 3 side chain; linkers in the order of their positions; H or OH if unused. Non-standard residues stand in square brackets, D forms with d. Residues, ends and D or L forms follow the SMILES beside them. ξ: configuration not given here. *: point of attachment. Dip = N[C@H](C(=O)O)C(c1ccccc1)c1ccccc1; X4 = O=C(C(=O)[*:2])[C@H](CC(F)F)N[*:1]; X1 = O=C(NOCc1ccccc1)[C@H](CC(F)F)N*; Abu(4,4-F2) = N[C@@H](CC(F)F)C(=O)O; N(Me)CH2CH2Ph = CN(CCc1ccccc1)*; Cha = N[C@@H](CC1CCCCC1)C(=O)O; NH(CH2)3Ph = c1ccc(CCCN*)cc1; NHPhenethyl = c1ccc(CCN*)cc1; X6 = c1ccc2c(c1)CC(N*)C2; ξE = NC(CCC(=O)O)C(=O)O; Cbz = O=C(OCc1ccccc1)*; Boc = CC(C)(C)OC(=O)*; NHBn = c1ccc(CN*)cc1; X2 = Clc1ccccc1CCN*; X5 = C1CCC(CCN*)CC1

For the compound `CC(C)C[C@H](NC(=O)C(CCC(=O)O)NC(=O)OC(C)(C)C)C(=O)N[C@@H](CS)C(=O)NCCc1ccccc1` (stereo partly drawn) (Boc-[ξE]-Leu-Cys-NHPhenethyl), the 50% inhibitory concentration (IC50) in assay [1] was found to be 27000 nM. On to `CC(C)C[C@H](NC(=O)C(CCC(=O)O)NC(=O)OC(C)(C)C)C(=O)N[C@@H](CS)C(=O)NCc1ccccc1` (stereo partly drawn) (Boc-[ξE]-Leu-Cys-NHBn), for which the IC50 in assay [1] was > 200000 nM. As to `CC(C)COC(=O)NC(CCC(=O)O)C(=O)N[C@@H](CC(C)C)C(=O)NC(CS)C(=O)NCCc1ccccc1C(=O)O` (stereo partly specified), in [1], the IC50 was > 100000 nM. On the same count and under the same terms, to `COC(=O)c1ccccc1CCNC(=O)C(CS)NC(=O)[C@H](CC(C)C)NC(=O)C(CCC(=O)O)NC(=O)OCC(C)C` (stereo partly specified) belongs 54000 nM. For `CC(C)COC(=O)NC(CCC(=O)O)C(=O)N[C@@H](CC(C)C)C(=O)NC(CC(F)F)C(=O)NCCc1ccc(C(=O)O)cc1Cl` (stereo partly specified), the Ki on Neutrophil elastase is > 100000 nM; at NS3 [2], 1300 nM; at NS3 [3], 900 nM; at NS3 [4], 600 nM.

`CC(=O)N[C@@H](CC(=O)O)C(=O)N[C@@H](CCC(=O)O)C(=O)N[C@H](C(=O)N[C@@H](CCC(=O)O)C(=O)N[C@@H](CC1CCCCC1)C(=O)N[C@@H](CC(F)F)C(=O)C(=O)NCc1ccccc1)C(c1ccccc1)c1ccccc1` (Ac-DE[Dip]E[Cha][X4]-NHBn) gave an IC50 in [1] of 2 nM. On the same count and under the same terms, to `COC(=O)c1cccc(CCNC(=O)C(CS)NC(=O)[C@H](CC(C)C)NC(=O)C(CCC(=O)O)NC(=O)OCC(C)C)c1` (stereo partly specified) belongs 25000 nM. In the case of `CC(C)COC(=O)NC(C(=O)N[C@@H](CC(C)C)C(=O)NC(CC(F)F)C(=O)NCCc1ccc(C(=O)O)cc1Cl)C(C)C` (stereo partly specified), the values for the Ki on NS3 [5], on NS3 [6] and on NS3 [7] were 4000 nM, 2300 nM and 2100 nM, respectively. `CC(=O)N[C@@H](CC(=O)O)C(=O)N[C@@H](CCC(=O)O)C(=O)N[C@H](C(=O)N[C@@H](CCC(=O)O)C(=O)N[C@@H](CC1CCCCC1)C(=O)N[C@@H](CS)C(=O)NCc1ccccc1)C(c1ccccc1)c1ccccc1` (Ac-DE[Dip]E[Cha]C-NHBn) had an IC50 in [1] of 250 nM. Take `CC(=O)N[C@@H](CC(=O)O)C(=O)N[C@@H](CCC(=O)O)C(=O)N[C@H](C(=O)N[C@@H](CCC(=O)O)C(=O)N[C@@H](CC1CCCCC1)C(=O)N[C@@H](CS)C(=O)NCCc1ccccc1Cl)C(c1ccccc1)c1ccccc1` (Ac-DE[Dip]E[Cha]C-X2): half-maximal inhibition in assay [1] (IC50) was put at 2 nM.

As to `CC(=O)N[C@@H](CC(=O)O)C(=O)N[C@@H](CCC(=O)O)C(=O)N[C@H](C(=O)N[C@@H](CCC(=O)O)C(=O)N[C@@H](CC1CCCCC1)C(=O)N[C@@H](CS)C(=O)NCCCc1ccccc1)C(c1ccccc1)c1ccccc1` (Ac-DE[Dip]E[Cha]C-{NH(CH2)3Ph}), the IC50 in assay [1] was 210 nM. Take `CC(C)C[C@H](NC(=O)[C@@H](NC(=O)OC(C)(C)C)C(C)C)C(=O)N[C@@H](CC(F)F)C(=O)C(=O)O`: the IC50 in assay [8] was found to be 460 nM. In the case of `CC(C)C[C@H](NC(=O)[C@@H](NC(=O)OCc1ccccc1)C(C)C)C(=O)N[C@@H](CS)C(=O)NCCc1ccccc1` (Cbz-Val-Leu-Cys-NHPhenethyl), the IC50 in assay [1] was > 400000 nM. Consider `CC(=O)N[C@@H](CC(=O)O)C(=O)N[C@@H](CCC(=O)O)C(=O)N[C@H](C(=O)N[C@@H](CCC(=O)O)C(=O)N[C@@H](CC1CCCCC1)C(=O)N[C@@H](CS)C(=O)NC1Cc2ccccc2C1)C(c1ccccc1)c1ccccc1` (Ac-DE[Dip]E[Cha]C-X6), for which the IC50 in assay [1] amounted to 1700 nM. The compound `CC(C)COC(=O)NC(CCC(=O)O)C(=O)N[C@@H](CC(C)C)C(=O)NC(CS)C(=O)NCCc1ccc(C(=O)O)cc1Cl` (stereo partly specified) came in with an IC50 in assay [1] of 700 nM. In assay [1], `COC(=O)c1ccc(CCNC(=O)C(CS)NC(=O)[C@H](CC(C)C)NC(=O)C(CCC(=O)O)NC(=O)OCC(C)C)cc1` (stereo partly specified) displayed an IC50 of 17000 nM. In [1], `CC(=O)N[C@@H](CC(=O)O)C(=O)N[C@@H](CCC(=O)O)C(=O)N[C@H](C(=O)N[C@@H](CCC(=O)O)C(=O)N[C@@H](CC1CCCCC1)C(=O)N[C@@H](CS)C(=O)N(C)CCc1ccccc1)C(c1ccccc1)c1ccccc1` (Ac-DE[Dip]E[Cha]C-{N(Me)CH2CH2Ph}) returned an IC50 of 70000 nM. Consider `COC(=O)c1ccc(CCNC(=O)C(CS)NC(=O)[C@H](CC(C)C)NC(=O)C(CCC(=O)O)NC(=O)OCC(C)C)c(Cl)c1` (stereo partly specified), for which, in [1], the half-maximal inhibitory concentration (IC50) is 3200 nM.

`CC(=O)N[C@@H](CC(=O)O)C(=O)N[C@@H](CCC(=O)O)C(=O)N[C@H](C(=O)N[C@@H](CCC(=O)O)C(=O)N[C@@H](CC1CCCCC1)C(=O)N[C@@H](CS)C(=O)NCCc1ccccc1)C(c1ccccc1)c1ccccc1` (Ac-DE[Dip]E[Cha]C-NHPhenethyl) gave an IC50 in [1] of 7 nM. For the compound `CC(C)C[C@H](NC(=O)C(CCC(=O)O)NC(=O)OC(C)(C)C)C(=O)NC(CC(F)F)C(=O)NCCc1ccccc1Cl` (stereo partly specified), the Ki was > 100000 nM at Neutrophil elastase, 13500 nM at NS3 [2], 8300 nM at NS3 [3] and 7300 nM at NS3 [4]. `CC(C)COC(=O)NC(CCC(=O)O)C(=O)N[C@@H](CC(C)C)C(=O)NC(CS)C(=O)NCCc1cccc(C(=O)O)c1` (stereo partly specified) gave an IC50 in [1] of 9200 nM. As for `CC(=O)N[C@@H](CC(=O)O)C(=O)N[C@@H](CCC(=O)O)C(=O)N[C@H](C(=O)N[C@@H](CCC(=O)O)C(=O)N[C@@H](CC1CCCCC1)C(=O)N[C@@H](CC(F)F)C(=O)O)C(c1ccccc1)c1ccccc1` (Ac-DE[Dip]E[Cha][Abu(4,4-F2)]-OH), the IC50 in assay [1] is 40 nM. Consider `CC(C)COC(=O)NC(CCC(=O)O)C(=O)N[C@@H](CC(C)C)C(=O)NC(CS)C(=O)NCCc1ccccc1` (stereo partly specified), for which the IC50 in assay [1] turned out to be 19000 nM.

The compound `CC(=O)N[C@@H](CC(=O)O)C(=O)N[C@@H](CCC(=O)O)C(=O)N[C@H](C(=O)N[C@@H](CCC(=O)O)C(=O)N[C@@H](CC1CCCCC1)C(=O)N[C@@H](CC(F)F)C(=O)NCCc1ccccc1)C(c1ccccc1)c1ccccc1` (Ac-DE[Dip]E[Cha][Abu(4,4-F2)]-NHPhenethyl) showed an IC50 in assay [1] of 4 nM. `CC(=O)N[C@@H](CC(=O)O)C(=O)N[C@@H](CCC(=O)O)C(=O)N[C@H](C(=O)N[C@@H](CCC(=O)O)C(=O)N[C@@H](CC1CCCCC1)C(=O)N[C@@H](CS)C(=O)NCCC1CCCCC1)C(c1ccccc1)c1ccccc1` (Ac-DE[Dip]E[Cha]C-X5) displayed an IC50 in [1] of 1540 nM. `CC(=O)N[C@@H](CC(=O)O)C(=O)N[C@@H](CCC(=O)O)C(=O)N[C@H](C(=O)N[C@@H](CCC(=O)O)C(=O)N[C@@H](CC1CCCCC1)C(=O)N[C@@H](CC(F)F)C(=O)NOCc1ccccc1)C(c1ccccc1)c1ccccc1` (Ac-DE[Dip]E[Cha]-X1) yielded an IC50 in assay [1] of 40 nM.

As to `CC(C)C[C@H](NC(=O)[C@H](CCC(=O)O)NC(=O)OC(C)(C)C)C(=O)N[C@@H](CS)C(=O)O` (Boc-Glu-Leu-Cys-OH), the IC50 in assay [1] is > 200000 nM. Turning to `CC(C)C[C@H](NC(=O)C(CCC(=O)O)NC(=O)OC(C)(C)C)C(=O)N[C@@H](CS)C(=O)NCCc1ccccc1Cl` (stereo partly specified), it took 6500 nM to reach half-maximal inhibition in assay [1] (IC50).
